Screens (PubChem BioAssay)
The list is not random: actives were taken first. Their share in the collection is about 2.7%.
S100A4 inh HTS – blocks human S100A4 binding to myosin IIA peptide | S100A4/TAMRA-MyoIIA peptide fluorescence polarization | inhibition, % at 10.7 µM | 360,000 tested, 0.14% active | AID 652163;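 active = mean inhibition of at least 70% across replicates, with every replicate also reaching that level; inconclusive = mean inhibition reaches 70% but some replicates fall short; inactive = mean inhibition below 70%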
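Material: S100A4 monomer (human). Medium: Calcium-containing HEPES buffer, pH 7.2. Probe or stimulus: labelled myosin peptide probe, 5 nM. Compound dosing: one concentration per compound. Timing: polarization read 5 min after assay mix addition, stable 5–60 min. Benchmarks: DMSO as neutral control, TFP as positive control.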
AF4-AF9 inh – blocks AF4 peptide binding to human AF9; P42568; AlphaScreen, biotin-AF4 peptide binding to FLAG-AF9; inhibition, % at 10 µM; 350,000 tested, 0.47% active;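 active = every replicate reaching a set inhibition limit, whatever the replicate mean, cut at about 25% in these data; inconclusive = mean inhibition reaches that limit but some replicates miss it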
Target sequence (P42568 whole entry, looked up): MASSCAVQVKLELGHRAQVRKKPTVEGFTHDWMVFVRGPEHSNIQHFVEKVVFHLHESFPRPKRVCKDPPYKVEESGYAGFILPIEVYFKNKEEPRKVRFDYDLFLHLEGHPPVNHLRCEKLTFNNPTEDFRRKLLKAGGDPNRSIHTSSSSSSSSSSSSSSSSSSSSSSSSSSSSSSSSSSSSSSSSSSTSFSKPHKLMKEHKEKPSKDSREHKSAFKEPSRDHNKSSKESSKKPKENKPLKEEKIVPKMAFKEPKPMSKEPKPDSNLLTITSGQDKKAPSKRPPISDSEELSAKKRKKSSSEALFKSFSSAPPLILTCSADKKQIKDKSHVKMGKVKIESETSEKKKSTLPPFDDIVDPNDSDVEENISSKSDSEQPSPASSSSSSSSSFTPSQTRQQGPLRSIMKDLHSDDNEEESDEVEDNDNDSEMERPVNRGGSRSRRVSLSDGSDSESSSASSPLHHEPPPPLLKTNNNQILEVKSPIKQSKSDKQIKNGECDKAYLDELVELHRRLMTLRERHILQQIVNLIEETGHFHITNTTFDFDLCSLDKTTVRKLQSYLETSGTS
SIRT5 block – inhibitors of human sirtuin-5 desuccinylase; 330,000 tested, 1.1% active; Purified SirT5, succinyl-peptide AMC, trypsin-coupled fluorescence; inhibition, % at 15 µM; Q9NXA8; in the data active = inhibition above about 15%; inconclusive = no clear call, values can overlap the other calls
DENV2 CPE – inhibitors of DENV2 cytopathic effect; 350,000 tested, 1.7% active; AID 651640; CPE inhibition, % at 9.99 µM; DENV2-infected cells, cytopathic effect rescue, plate reader; in the data active = CPE inhibition above about 20%, passing the limit was not always enough; inconclusive = no clear call, values can overlap the other calls; tested in BHK-21 cells
CaV13 ICDI inh – Primary screen for inhibitors of IQ motif and Ca2+-dependent inactivation inhibitor domain binding in CACNA1D, Förster resonance energy transfer in living cells, … | HEK cells, CFP/YFP FRET ICDI-IQ, plate reader, 10 min; percent FRET-ratio fall versus neutral wells | inhibition, % at 12.3 µM | 340,000 tested, 0.098% active | AID 743397;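 active = mean replicate inhibition of at least 30% and at least 1% of replicates passing that level; inconclusive = only one of the two criteria is met; inactive = neither criterion is met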
Large screens that a line does not name were inactive; ! = a repeat was not active.

CCCCn1c(N)c(N(CCOC)C(=O)c2cc(=O)[nH]c3ccccc23)c(=O)[nH]c1=O	DENV2 CPE 73
COCC(=O)Nc1ccc2c(c1)OC[C@H](C)N(C(=O)c1ccccc1)C[C@H](C)[C@@H](OC)CN(C)C2=O	none (no result: CaV13 ICDI inh)
C[C@H](CO)N1C[C@H](C)[C@H](CN(C)Cc2cccc(C(=O)O)c2)Oc2cc(C3=CCCC3)ccc2S1(=O)=O	DENV2 CPE 44 (no result: SIRT5 block, CaV13 ICDI inh)
O=C(C1CCCCC1)N1CC2(C1)[C@@H](c1ccccc1)[C@H](CO)N2C(=O)c1cccnc1	none (no result: CaV13 ICDI inh)
Cc1ccccc1S(=O)(=O)N1CC[C@@H]2[C@@H](CO)Nc3ccc(-c4cccc(C#N)c4)cc3[C@@H]21	DENV2 CPE 65 (no result: S100A4 inh HTS, AF4-AF9 inh, SIRT5 block, CaV13 ICDI inh)
C[C@H](O)C#Cc1cnc2c(c1)C(=O)N([C@H](C)CO)C[C@@H](C)[C@H](CN(C)C(=O)c1ccncc1)O2	none (no result: CaV13 ICDI inh)
C[C@@H]1CN([C@@H](C)CO)C(=O)Cc2cc(NC(=O)CCCN(C)C)ccc2O[C@H]1CN(C)S(=O)(=O)c1ccc(Cl)cc1	none (no result: CaV13 ICDI inh)
CCOCCCn1c(=NC(=O)c2cccs2)c(C#N)cc2c(=O)n3cccc(C)c3nc21	none
O=C1c2ccccc2C(Nc2ccc(F)c(Cl)c2)N1Cc1ccco1 (configuration not stated)	DENV2 CPE 35.7
COc1cc(C2C(C#N)=C(N)Oc3c2ccc2ccccc32)ccc1OCC(=O)Nc1ccc(C)cc1 (configuration not stated)	SIRT5 block 20.0
C[C@H]1CN([C@@H](C)CO)C(=O)c2cc(C#CC3CCCCC3)cnc2O[C@H]1CN(C)Cc1cncnc1	S100A4 inh HTS 98.5 (no result: CaV13 ICDI inh)
C[C@H]1CCCCO[C@H](CN(C)S(=O)(=O)c2ccc(Cl)cc2)[C@@H](C)CN([C@@H](C)CO)C(=O)c2cc(NS(=O)(=O)c3ccc(F)cc3)ccc2O1	SIRT5 block 23 (no result: CaV13 ICDI inh)
Cc1ccc(S(=O)(=O)N(C)C[C@H]2OCCCC[C@@H](C)Oc3ccc(NC(=O)Nc4ccc(F)cc4)cc3C(=O)N([C@H](C)CO)C[C@H]2C)cc1	none (no result: CaV13 ICDI inh)
COc1ccc2c3c([nH]c2c1)[C@@H](CO)N(C(=O)Nc1ccc(F)cc1)CC31CCN(C(=O)Nc2ccc3c(c2)OCO3)CC1	none (no result: CaV13 ICDI inh)
CCOC(=O)COc1ccc(Br)cc1/C=C1\SC(N)=NC1=O	DENV2 CPE 37
C[C@H](CO)N1C[C@H](C)[C@H](CN(C)C(=O)NC2CCCCC2)Oc2cc(C#Cc3ccc(F)cc3)ccc2S1(=O)=O	none (no result: CaV13 ICDI inh)
CCN(CC)S(=O)(=O)c1ccc(C(=O)N2CCc3ccccc32)cc1	SIRT5 block 16.2
CS(=O)(=O)N(Cc1ccc(C(=O)NN=C2CCCCCC2)cc1)c1ccccc1	DENV2 CPE 110
CN1CCN(C(=O)C[C@@H]2CC[C@@H]3[C@H](COC[C@@H](O)CN3Cc3cccc(Cl)c3)O2)CC1	DENV2 CPE 31!
COCC#Cc1ccc2c(c1)O[C@H](CN(C)C(=O)C1CC1)[C@H](C)CN([C@H](C)CO)S2(=O)=O	none (no result: CaV13 ICDI inh)
CC(C)NC(=O)Nc1ccc2c(c1)C(=O)N([C@@H](C)CO)C[C@@H](C)[C@H](CN(C)Cc1ccc(C(=O)O)cc1)OCCCC[C@@H](C)O2	DENV2 CPE 22 (no result: CaV13 ICDI inh)
C/C(=N\NC(=O)c1ccccc1O)c1ccc(NC(=O)c2ccccc2)cc1	DENV2 CPE 117
CCCC#Cc1ccc2c(c1)O[C@@H](CN(C)S(C)(=O)=O)[C@@H](C)CN([C@H](C)CO)S2(=O)=O	none (no result: CaV13 ICDI inh)
Cc1noc(C)c1NC(=O)Nc1ccc2c(c1)C(=O)N([C@@H](C)CO)C[C@H](C)[C@@H](CN(C)C(=O)CCCN(C)C)OCCCC[C@@H](C)O2	DENV2 CPE 86 (no result: CaV13 ICDI inh)
O=C(c1ccc2c(c1)OCO2)N1CC2(C1)[C@H](c1ccccc1)[C@H](CO)N2C(=O)C1CCC1	none (no result: CaV13 ICDI inh)
C[C@@H]1CN([C@H](C)CO)S(=O)(=O)c2ccc(/C=C/c3ccccc3)cc2O[C@@H]1CN(C)C(=O)c1ccc2c(c1)OCO2	SIRT5 block 23.2 (no result: CaV13 ICDI inh)
C[C@@H]1CCCCO[C@H](CN(C)C(=O)Nc2ccc3c(c2)OCO3)[C@@H](C)CN([C@@H](C)CO)C(=O)c2cc(NS(=O)(=O)c3cccs3)ccc2O1	none (no result: CaV13 ICDI inh)
C[C@@H]1CCCCO[C@@H](CN(C)C(=O)Nc2ccc(F)cc2)[C@H](C)CN([C@H](C)CO)C(=O)c2cc(NC(=O)c3ccncc3)ccc2O1	DENV2 CPE 26.8 (no result: CaV13 ICDI inh)
CC[C@H](C)C(=O)O[C@H]1C[C@@H](C)C=C2C=C[C@H](C)[C@H](CC[C@@H]3C[C@@H](O)CC(=O)O3)[C@H]21	DENV2 CPE 36!
